Consider three compounds from ChEMBL document CHEMBL1141075, “4-Oxo-4,7-dihydrothieno[2,3-b]pyridines as non-nucleoside inhibitors of human cytomegalovirus and related herpesvirus polymerases” (J Med Chem, 2005).

Test [1] deals with Vero. The experiment in a line: Antiviral activity against herpes simplex virus type 1 KOS (V823A) plaque forming unit grown on Human foreskin fibroblast cells upon incubation for 1 hour at 37 degrees C with compound dissolved in DMSO. It is filed as functional, cell-based. Conditions: Chlorocebus sabaeus. The method, boiled down: (§1)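 Plaque reduction: about 50 PFU added per well of a 24-well dish of the appropriate cells, 1 h at 37 °C, then the inoculum was replaced by drug-containing DMEM with 10% FBS and 0.8% carboxymethyl cellulose. DMSO stocks were 200-fold. Plates were held at 37 °C until plaques formed. Plaques were counted microscopically or after crystal violet stain. Percent inhibition was taken against the uninhibited control, with IC50 by linear regression.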

Test [2] concerns Vero. The experiment in a line: Antiviral activity against herpes simplex virus type 2 (WT) plaque forming unit grown on Human foreskin fibroblast cells upon incubation for 1 hour at 37 degrees C with compound dissolved in DMSO. It is filed as functional, cell-based. Conditions: Chlorocebus sabaeus. The method, boiled down: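 Plaque reduction: about 50 PFU per well onto the appropriate cell monolayer, adsorbed 1 h at 37 °C. Inoculum was then replaced with DMEM containing 10% FBS, 0.8% carboxymethyl cellulose and diluted compound from 200-fold DMSO stocks. Plates were held at 37 °C until plaques formed, which were counted microscopically or after crystal violet staining. IC50 came from linear regression of % inhibition versus untreated control, as the mean of two determinations.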

Test [3] relates to HFF. The experiment in a line: Antiviral activity against human cytomegalovirus Ad169 (V823A) plaque forming unit grown on Human foreskin fibroblast cells upon incubation for 1 hour at 37 degrees C with compound dissolved in DMSO. Type of test: functional, cell-based, Human betaherpesvirus 5. The method, boiled down: as §1
Test [4] addresses T1, DNA polymerase catalytic subunit (Varicella-zoster virus (strain Dumas) (HHV-3) (Human herpesvirus 3), UniProt P09252).
T1 sequence (P09252 whole entry): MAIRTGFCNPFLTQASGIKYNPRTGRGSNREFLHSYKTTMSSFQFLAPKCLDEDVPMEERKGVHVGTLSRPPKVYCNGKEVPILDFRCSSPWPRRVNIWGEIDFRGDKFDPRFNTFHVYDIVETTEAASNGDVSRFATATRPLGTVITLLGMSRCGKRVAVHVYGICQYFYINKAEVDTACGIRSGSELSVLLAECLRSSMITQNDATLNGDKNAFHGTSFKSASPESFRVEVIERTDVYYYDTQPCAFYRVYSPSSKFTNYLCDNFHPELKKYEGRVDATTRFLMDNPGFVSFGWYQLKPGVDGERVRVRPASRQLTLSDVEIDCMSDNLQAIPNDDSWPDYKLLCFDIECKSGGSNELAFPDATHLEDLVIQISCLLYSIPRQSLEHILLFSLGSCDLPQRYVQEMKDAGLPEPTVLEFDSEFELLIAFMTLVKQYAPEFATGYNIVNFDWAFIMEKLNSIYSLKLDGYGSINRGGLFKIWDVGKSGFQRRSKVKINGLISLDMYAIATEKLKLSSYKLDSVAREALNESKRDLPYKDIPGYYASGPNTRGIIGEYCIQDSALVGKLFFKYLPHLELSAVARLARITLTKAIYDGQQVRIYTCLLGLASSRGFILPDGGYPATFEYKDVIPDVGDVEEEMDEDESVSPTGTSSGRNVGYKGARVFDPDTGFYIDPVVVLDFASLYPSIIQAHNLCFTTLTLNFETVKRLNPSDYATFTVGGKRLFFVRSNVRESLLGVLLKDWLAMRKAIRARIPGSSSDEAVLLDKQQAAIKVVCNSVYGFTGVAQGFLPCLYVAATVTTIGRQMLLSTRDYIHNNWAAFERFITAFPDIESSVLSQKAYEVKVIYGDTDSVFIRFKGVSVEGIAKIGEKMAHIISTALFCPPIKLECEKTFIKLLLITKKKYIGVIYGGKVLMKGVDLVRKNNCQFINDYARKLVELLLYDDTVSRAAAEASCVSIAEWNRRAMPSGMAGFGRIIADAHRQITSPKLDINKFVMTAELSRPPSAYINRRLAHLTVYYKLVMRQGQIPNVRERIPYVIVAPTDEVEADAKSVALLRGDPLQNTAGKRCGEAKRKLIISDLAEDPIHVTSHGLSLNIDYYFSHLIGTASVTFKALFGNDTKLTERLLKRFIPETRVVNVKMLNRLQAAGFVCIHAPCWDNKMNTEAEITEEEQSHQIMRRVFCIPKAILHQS
Description: Inhibition of Varicella-Zoster virus DNA polymerase (95 uL) activity in a solution containing […] HEPES (pH 7.5), incubation for 12 minutes at 26 degrees C. Also noted: species or system Human alphaherpesvirus 3.

The target in test [5] is T2, DNA polymerase catalytic subunit (Human cytomegalovirus (strain AD169) (HHV-5) (Human herpesvirus 5), UniProt P08546).
T2 sequence (P08546 whole entry): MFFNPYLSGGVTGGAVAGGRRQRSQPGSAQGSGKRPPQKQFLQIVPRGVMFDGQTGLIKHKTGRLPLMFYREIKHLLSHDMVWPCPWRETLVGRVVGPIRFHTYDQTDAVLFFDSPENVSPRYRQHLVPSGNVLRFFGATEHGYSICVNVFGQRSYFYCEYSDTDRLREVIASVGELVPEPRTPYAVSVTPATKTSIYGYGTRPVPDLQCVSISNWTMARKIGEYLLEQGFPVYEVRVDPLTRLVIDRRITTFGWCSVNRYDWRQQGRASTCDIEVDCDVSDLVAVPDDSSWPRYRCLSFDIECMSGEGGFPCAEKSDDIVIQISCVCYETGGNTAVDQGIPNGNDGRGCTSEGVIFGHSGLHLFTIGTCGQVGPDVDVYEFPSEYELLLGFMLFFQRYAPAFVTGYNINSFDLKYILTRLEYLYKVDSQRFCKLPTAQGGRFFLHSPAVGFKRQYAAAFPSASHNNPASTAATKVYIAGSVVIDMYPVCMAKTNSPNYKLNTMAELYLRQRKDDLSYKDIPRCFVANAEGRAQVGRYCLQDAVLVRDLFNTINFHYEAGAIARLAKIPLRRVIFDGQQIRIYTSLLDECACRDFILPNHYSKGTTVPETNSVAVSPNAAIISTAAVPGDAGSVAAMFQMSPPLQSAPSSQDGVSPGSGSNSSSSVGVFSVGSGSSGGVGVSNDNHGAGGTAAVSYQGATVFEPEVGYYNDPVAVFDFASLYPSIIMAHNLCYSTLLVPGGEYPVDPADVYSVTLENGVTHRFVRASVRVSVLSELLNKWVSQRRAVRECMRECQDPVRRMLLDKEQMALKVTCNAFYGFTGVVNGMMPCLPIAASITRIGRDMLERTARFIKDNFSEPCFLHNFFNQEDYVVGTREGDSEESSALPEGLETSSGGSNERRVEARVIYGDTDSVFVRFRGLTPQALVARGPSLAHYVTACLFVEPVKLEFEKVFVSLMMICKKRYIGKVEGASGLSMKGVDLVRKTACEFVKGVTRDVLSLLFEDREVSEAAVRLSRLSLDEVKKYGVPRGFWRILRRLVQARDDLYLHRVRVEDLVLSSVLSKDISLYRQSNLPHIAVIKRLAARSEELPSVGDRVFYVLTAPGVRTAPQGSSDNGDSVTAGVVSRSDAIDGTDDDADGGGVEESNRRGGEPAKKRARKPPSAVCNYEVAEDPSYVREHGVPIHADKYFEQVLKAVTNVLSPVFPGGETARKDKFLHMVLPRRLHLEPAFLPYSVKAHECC
Description: Inhibition of human cytomegalovirus DNA polymerase (95 uL) activity in a solution containing […] HEPES (pH 7.5), incubation for 12 minutes at 26 degrees C. Also noted: species or system Human betaherpesvirus 5.

Turning to `Cn1cc(C(=O)NCc2ccc(Cl)cc2)c(=O)c2cc(CN3CCOCC3)sc21`, the IC50 – broadly, the concentration at which inhibition is half-maximal – in test [1] is above 50 µM; in test [2] it was 0.8 µM; in test [3], 6.2 µM; in test [4], 0.77 µM.

Take `O=C(NCc1ccc(Cl)cc1)c1cnc2ccc(CCCO)cc2c1O`: the figures for the IC50 in test [5] and in test [4] were 0.4 µM and 0.07 µM, respectively.

In turn, `Cn1cc(C(=O)NCc2ccc(Cl)cc2)c(=O)c2cc(CN3CCOCC3)ccc21` gave an IC50 in test [5] of 0.7 µM.
